{
  "source": "ChEMBL document CHEMBL4342521",
  "about": "(J Med Chem, 2020)",
  "key": {"[1]": {"target": "T1, Protein deacetylase HDAC6 (Homo sapiens, UniProt Q9UBN7)", "T1 sequence (Q9UBN7 whole entry)": "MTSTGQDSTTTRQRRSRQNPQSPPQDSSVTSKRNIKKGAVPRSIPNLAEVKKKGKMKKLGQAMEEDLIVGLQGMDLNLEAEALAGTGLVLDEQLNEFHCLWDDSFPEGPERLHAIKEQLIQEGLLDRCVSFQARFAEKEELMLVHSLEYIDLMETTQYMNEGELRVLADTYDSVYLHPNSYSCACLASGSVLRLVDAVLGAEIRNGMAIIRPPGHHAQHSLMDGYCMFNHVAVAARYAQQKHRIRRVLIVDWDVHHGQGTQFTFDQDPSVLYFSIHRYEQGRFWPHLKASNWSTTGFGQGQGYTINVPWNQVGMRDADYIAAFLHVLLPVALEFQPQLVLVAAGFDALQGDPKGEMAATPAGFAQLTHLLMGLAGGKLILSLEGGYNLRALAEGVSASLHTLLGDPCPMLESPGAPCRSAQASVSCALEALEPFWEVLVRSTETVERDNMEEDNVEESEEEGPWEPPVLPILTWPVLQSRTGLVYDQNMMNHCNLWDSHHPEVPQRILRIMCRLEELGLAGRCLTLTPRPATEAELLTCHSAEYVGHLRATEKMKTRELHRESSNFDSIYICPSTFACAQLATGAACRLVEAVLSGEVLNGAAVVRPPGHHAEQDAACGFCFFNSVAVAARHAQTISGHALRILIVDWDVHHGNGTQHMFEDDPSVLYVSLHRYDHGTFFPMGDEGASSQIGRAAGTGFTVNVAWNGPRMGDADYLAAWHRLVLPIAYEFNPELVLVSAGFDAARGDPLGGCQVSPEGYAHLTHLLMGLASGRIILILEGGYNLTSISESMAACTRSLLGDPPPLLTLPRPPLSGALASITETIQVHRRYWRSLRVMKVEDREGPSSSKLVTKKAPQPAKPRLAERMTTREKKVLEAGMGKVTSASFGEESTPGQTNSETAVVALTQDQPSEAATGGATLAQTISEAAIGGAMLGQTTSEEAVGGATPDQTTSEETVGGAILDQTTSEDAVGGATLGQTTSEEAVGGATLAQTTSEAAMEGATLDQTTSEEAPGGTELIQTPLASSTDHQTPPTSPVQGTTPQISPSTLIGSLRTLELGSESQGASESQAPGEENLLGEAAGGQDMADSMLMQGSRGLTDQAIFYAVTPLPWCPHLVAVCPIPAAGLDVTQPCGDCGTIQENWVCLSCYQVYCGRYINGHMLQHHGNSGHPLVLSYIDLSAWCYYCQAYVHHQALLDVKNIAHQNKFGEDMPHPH", "test": "Inhibition of recombinant HDAC6 (unknown origin) using Boc-Lys(acetyl)-AMC as substrate preincubated for 1 hr followed by substrate addition and measured after 2 hrs by fluorescence based micro plate reader analysis"}, "Trypsin (Homo sapiens)": {"target": "Trypsin (Homo sapiens) (UniProt P07477+P07478+P35030)", "test": "Inhibition of trypsin (unknown origin)", "type": "protein assay"}, "HT-29": {"system": "HT-29", "test": "Antiproliferative activity against human HT-29 cells assessed as reduction in cell viability after 48 hrs by CellTiter-Blue assay", "type": "functional", "conditions": "HT-29, 48 h, read-out: LC50 (the source's name)", "in_short": "(§1)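 Cells grown in RPMI1640 with 10% FBS at 37 °C, 5% CO₂. 5,000–10,000 cells/well were pre-incubated overnight, and a time-zero CellTiter-Blue read was taken. Six 10-fold dilutions (top final 10 μM) were applied for 48 h, followed by 0.125 mg/mL CellTiter-Blue for 2–4 h. Resorufin fluorescence was read at ex 560/em 590 nm. […] Triplicates.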"}, "OVCAR-5": {"system": "OVCAR-5", "test": "Antiproliferative activity against human OVCAR5 cells assessed as reduction in cell viability after 48 hrs by CellTiter-Blue assay", "type": "functional", "conditions": "OVCAR-5, 48 h, read-out: LC50 (the source's name)", "in_short": "as §1"}, "OVCAR-8": {"system": "OVCAR-8", "test": "Antiproliferative activity against human OVCAR8 cells assessed as reduction in cell viability after 48 hrs by CellTiter-Blue assay", "type": "functional", "conditions": "OVCAR-8, 48 h, read-out: LC50 (the source's name)", "in_short": "as §1"}, "MDA-MB-231": {"system": "MDA-MB-231", "test": "Antiproliferative activity against human MDA-MB-231 cells assessed as reduction in cell viability after 48 hrs by CellTiter-Blue assay", "type": "functional", "conditions": "MDA-MB-231, 48 h, read-out: LC50 (the source's name)", "in_short": "as §1"}, "MV4-11 [2]": {"system": "MV4-11", "test": "Inhibition of p53 degradation in human MV4-11 cells harboring wild type p53/FLT3-ITD mutant at 100 nM after 12 hrs in presence of MDM2 inhibitor RG7388 by Western blot analysis relative to control", "type": "functional", "conditions": "MV4-11, 12 h", "in_short": "(§2)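 Cells (1,500,000 per well) grown 12 h, then drug-treated as specified. Lysed in RIPA buffer, sonicated, centrifuged, protein normalized by BCA. Run on 4–12% Bis-Tris gels in MES, transferred, probed overnight at 4 °C with primary antibodies at 1/1000. Actin served as reference for LC3-II quantitation.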"}, "MV4-11 [3]": {"system": "MV4-11", "test": "Inhibition of p53 degradation in human MV4-11 cells harboring wild type p53/FLT3-ITD mutant assessed as cleavage of pro caspase-3 at 100 nM after 24 hrs in presence of MDM2 inhibitor RG7388 by Western blot analysis", "type": "functional, cell-based", "in_short": "as §2"}, "SR": {"system": "SR", "test": "Induction of apoptosis in human SR cells harboring wild type p53 assessed as pro-caspase 3 cleavage at 50 to 200 nM after 24 hrs by Western blot anlaysis", "type": "functional, cell-based", "in_short": "as §2"}, "RS4-11": {"system": "RS4-11", "test": "Upregulation of P21WAF1/Cip1 protein expression in human RS4:11 cells harboring wild type p53/FLT3 at 50 to 200 nM after 24 hrs by Western blot analysis", "type": "functional, cell-based", "in_short": "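RS4;11 cells were cultured in RPMI-1640 with 10% FBS and HL-60 cells in IMDM with 20% FBS. Cells were plated at 1,500,000 per well, grown 12 h, then drug-treated. Lysis was in RIPA buffer with sonication and centrifugation, and loading was normalized by BCA. Lysates were run on 4–12% Bis-Tris gels in MES buffer and transferred, and membranes were probed overnight at 4 °C with 1/1000 primary antibodies.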"}, "MV4-11 [4]": {"system": "MV4-11", "test": "Inhibition of autophagy in human MV4-11 cells assessed as cell death at 200 nM after 24 hrs in presence of 5 uM of chloroquine by CellTiter-blue dye based spectrophotometric analysis", "type": "functional", "in_short": "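MV4-11 cells grown 12 h, then given 200 nM test agent alone or with z-VAD, chloroquine (5 μM) or wortmannin (100 nM) for 24 h. Viability by CellTiter-Blue (0.125 mg/mL, 2–4 h), resorufin fluorescence 560/590 nm, compared with t = 0 wells; n = 3.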"}, "[5]": {"test": "AUC (0 to infinity) in CD1 mouse at 5 mg/kg, iv after 24 hrs by LC-MS/MS analysis", "type": "ADME, organism-based", "design": "dose 5 mg/kg, route intravenous, time infinity", "conditions": "in vivo", "in_short": "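Male CD-1 mice, fasted overnight, 3 per route; compound in PBS with 5% DMSO, iv bolus 5 mg/kg or oral gavage 20 mg/kg. Blood sampled at 5, 15, 30 min and 1–24 h. Plasma protein-precipitated with acetonitrile plus internal standard, quantified by LC-MS/MS (MRM). AUC by linear trapezoidal method; parameters by non-compartmental analysis.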"}},
  "note": "The source made the active and inactive calls. The calls are words filed in the database; no cut-off is given here.",
  "data": [
    {"smiles": "CCCNNC(=O)/C=C/c1ccc(CNCCc2c(C)[nH]c3ccccc23)cc1.O=C(O)C(F)(F)F", "values": [
      {"measurement": "IC50", "setting": "[1]", "value": "> 50", "unit": "µM"},
      {"measurement": "inhibition", "setting": "Trypsin (Homo sapiens)", "value": "inactive"},
      {"measurement": "CC50", "setting": "HT-29", "value": "> 10", "unit": "µM"},
      {"measurement": "CC50", "setting": "OVCAR-5", "value": "> 10", "unit": "µM"},
      {"measurement": "CC50", "setting": "OVCAR-8", "value": "> 10", "unit": "µM"},
      {"measurement": "CC50", "setting": "MDA-MB-231", "value": "> 10", "unit": "µM"},
      {"measurement": "inhibition at 0.1 µM", "setting": "MV4-11 [2]", "value": 100, "unit": "%"},
      {"measurement": "inhibition", "setting": "MV4-11 [3]", "value": "Active"},
      {"measurement": "Activity", "setting": "SR", "value": "inactive"},
      {"measurement": "Activity", "setting": "RS4-11", "value": "Active"},
      {"measurement": "inhibition", "setting": "MV4-11 [4]", "value": "inactive"},
      {"measurement": "AUC", "setting": "[5]", "value": 0.334, "unit": "µg·h/mL"}
    ]}
  ]
}
